Broadly, the solubility (thermodynamic) is the concentration in solution at equilibrium with solid. As usually defined, the pKi is −log10 of the Ki, conventionally taken in molar units. Low readings indicate a large Ki, high ones a small Ki. What is called AUC(0-t) is exposure summed from dosing to a finite time, without extrapolation to infinity. The low end stands for less exposure, the high end for more exposure. By clearance is commonly meant a measure of how efficiently the substance is removed, as volume per time. A lower clearance goes with inefficient removal. As usually defined, the Tmax is the time from dosing to the highest level. Broadly, the inhibition is the change of the read-out against control, counted positive when it falls. Usually bioavailability stands for dose-corrected exposure relative to a reference, in per cent. A high value points to good availability.

We go through five molecules from ChEMBL document CHEMBL4002602, “Design, Synthesis of Novel, Potent, Selective, Orally Bioavailable Adenosine A2A Receptor Antagonists and Their Biological Evaluation” (J Med Chem, 2017).

pKi: −log10 of the molar value. Values after ≈ are worked out from the molar mass of the structure shown.

Series [1] in a line: Equilibrium aqueous solubility of the compound at pH 7.4 after 4 hrs. It counts as physicochemical. Particulars: aqueous medium; call rule not given here.
Series [2] in a line: Volume of distribution at steady state in Wistar rat at 3 mg/kg, iv by LC/MS/MS analysis. It counts as ADME, organism-based. The conditions noted are these: in vivo, read-out: Vdss. An outline of the steps: (§1)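 Male Wistar rats (230 ± 15 g), fasted overnight, given 3 mg/kg IV via tail vein as a solution (0.6 mg/mL, 5 mL/kg) in NMP-based vehicles with acetate buffer pH 4.2. Serial plasma sampling (K2EDTA) from 0.008 to 24 h. Acetonitrile precipitation, then LC/MS/MS. Non-compartmental analysis per animal; mean of n=4.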

The target in another series is Adenosine receptor A2a (Homo sapiens, UniProt P29274). Kind of series: Displacement of [3H]ZM241385 from human adenosine A2A receptor expressed in HEK293 cell membranes measured after 90 mins. The method, boiled down: (§2)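 Competition binding on membranes from HEK-293 cells overexpressing human A1, A2A, A2B or A3, washed with ADA. Radioligands: [3H]-DPCPX 1 nM (A1), [3H]ZM241385 1 nM (A2A), [3H]-MRS-1754 1.6 nM (A2B), [3H]-HEMADO 2 nM (A3). Buffer was 50 mM Tris with EDTA and ADA; MgCl2 10 mM for A2A/A3; A2B at pH 6.5 with 5 mM MgCl2. Incubation 90 min at room temperature, then filtration. Nonspecific binding defined by NECA 100 μM. Ki values: mean of two experiments, triplicate points.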
A general note: Displacement assays read how much labelled ligand stays bound in the presence of the test substance.

A short description of series [3]: Equilibrium aqueous solubility of the compound at pH 2.1 after 4 hrs. It counts as physicochemical. The conditions noted are these: aqueous medium.
Series [4] is described as follows: AUC (0 to t) in Wistar rat at 10 mg/kg administered via oral gavage by LC/MS/MS analysis. It counts as ADME, organism-based. Particulars: in vivo. An outline of the steps: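 Male Wistar rats (230 ± 15 g), fasted overnight with water available, given a single oral suspension in 1% Tween 80 and 0.5% NaCMC (1 mg/mL, 10 mL/kg). Serial blood sampling (n=3/time point) at 0.25–24 h into K2EDTA. Plasma proteins precipitated with acetonitrile, then LC/MS/MS. AUC0-t by non-compartmental analysis of individual animals.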

The nature of series [5]: Equilibrium aqueous solubility of the compound at pH 4 after 4 hrs. It counts as physicochemical. The conditions noted are these: aqueous medium.
The next series concerns the target Cytochrome P450 2D6 (Homo sapiens, UniProt P10635). Kind of series: Inhibition of CYP2D6 in human liver microsomes at 5 to 25 uM using dextromethorphan as substrate preincubated for 5 mins with substrate followed by NADPH addition measured after 10 mins by LC-MS/MS analysis. It counts as ADME. Particulars: microsomes, 10 min, 25 µM. A general note: Liver microsomes are a subcellular fraction often used to study metabolism.

Series [6] can be described thus: Clearance in Wistar rat at 3 mg/kg, iv by LC/MS/MS analysis. It counts as ADME, organism-based. The conditions noted are these: in vivo. The method, boiled down:
as §1

Another series deals with T1, Adenosine receptor A1 (Homo sapiens, UniProt P30542).
T1 sequence (P30542 whole entry): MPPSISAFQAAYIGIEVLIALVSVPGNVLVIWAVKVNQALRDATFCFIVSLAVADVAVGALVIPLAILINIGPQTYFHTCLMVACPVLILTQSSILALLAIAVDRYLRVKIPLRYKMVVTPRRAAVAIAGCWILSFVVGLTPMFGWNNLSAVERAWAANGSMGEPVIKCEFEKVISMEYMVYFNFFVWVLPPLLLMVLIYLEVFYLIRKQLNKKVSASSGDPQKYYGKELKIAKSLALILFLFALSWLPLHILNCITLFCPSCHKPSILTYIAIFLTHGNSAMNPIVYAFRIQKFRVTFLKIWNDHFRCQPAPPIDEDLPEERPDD
Kind of series: Displacement of [3H]-DPCPX from human adenosine A1 receptor expressed in HEK293 cell membranes measured after 90 mins. The method, boiled down:
as §2

In another series the target is Cytochrome P450 2C19 (Homo sapiens, UniProt P33261). Kind of series: Inhibition of CYP2C19 in human liver microsomes at 5 to 25 uM using (S)mephenytoin as substrate preincubated for 5 mins with substrate followed by NADPH addition measured after 40 mins by LC-MS/MS analysis. The conditions noted are these: microsomes, 40 min, 25 µM. It counts as ADME.
Series [7] can be described thus: Tmax in Wistar rat at 10 mg/kg administered via oral gavage by LC/MS/MS analysis. It counts as ADME, organism-based. The conditions noted are these: in vivo. The method, boiled down:
(§3)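 Fasted male Wistar rats given 10 mg/kg PO as a suspension in 1% Tween 80, 0.5% w/v NaCMC. Serial plasma sampling (K2EDTA) at 0.25–24 h, acetonitrile precipitation, LC/MS/MS. Non-compartmental analysis per animal; bioavailability calculated against the 3 mg/kg IV group; mean of n=4.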

A further series deals with Liver. Kind of series: Metabolic stability in human liver microsomes assessed as metabolic rate at 1 uM preincubated for 5 mins followed by addition of NADPH measured after 3 to 30 mins by LC-MS/MS analysis. The series is classed as ADME, microsome.
The target of another series is T2, Cytochrome P450 1A2 (Homo sapiens, UniProt P05177).
T2 sequence (P05177 whole entry): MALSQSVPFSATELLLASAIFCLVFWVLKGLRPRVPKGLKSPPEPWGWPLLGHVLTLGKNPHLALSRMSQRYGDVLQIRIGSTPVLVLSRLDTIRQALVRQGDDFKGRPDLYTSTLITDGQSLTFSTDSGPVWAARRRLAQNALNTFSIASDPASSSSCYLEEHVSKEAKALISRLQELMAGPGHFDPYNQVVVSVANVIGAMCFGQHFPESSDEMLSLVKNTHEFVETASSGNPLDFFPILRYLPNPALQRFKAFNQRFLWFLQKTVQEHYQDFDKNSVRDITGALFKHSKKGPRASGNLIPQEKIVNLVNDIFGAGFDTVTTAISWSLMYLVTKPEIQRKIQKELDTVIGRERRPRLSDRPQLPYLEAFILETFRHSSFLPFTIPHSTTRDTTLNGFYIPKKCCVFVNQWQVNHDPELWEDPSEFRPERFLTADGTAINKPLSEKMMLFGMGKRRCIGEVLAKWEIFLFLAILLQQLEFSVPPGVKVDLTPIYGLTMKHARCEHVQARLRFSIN
Kind of series: Inhibition of CYP1A2 in human liver microsomes at 5 to 25 uM using phenacetin as substrate preincubated for 5 mins with substrate followed by NADPH addition measured after 10 mins by LC-MS/MS analysis. The series is classed as ADME. The conditions noted are these: microsomes, 10 min, 25 µM.

The target of series [8] is T3, Adenosine receptor A1 (Homo sapiens) (UniProt P30542).
T3 sequence (whole entry): T1 sequence (P30542 whole entry)
Kind of series: Displacement of [3H]-DPCPX from human adenosine A1 receptor expressed in HEK293 cell membranes at 1 uM measured after 90 mins relative to control.

Series [9] in a line: Oral bioavailability in Wistar rat at 10 mg/kg administered via gavage by LC/MS/MS analysis. It counts as ADME, organism-based. Particulars: in vivo. An outline of the steps: as §3
Another series concerns the target hERG (KCNH2) (Homo sapiens, UniProt Q12809). Kind of series: Inhibition of [3H]-astemizole binding to human ERG at 30 uM after 2 hrs by liquid scintillation counting method relative to control. The conditions noted are these: probe [3H]-astemizole.

Chain of Cytochrome P450 2C19 (P33261 whole entry): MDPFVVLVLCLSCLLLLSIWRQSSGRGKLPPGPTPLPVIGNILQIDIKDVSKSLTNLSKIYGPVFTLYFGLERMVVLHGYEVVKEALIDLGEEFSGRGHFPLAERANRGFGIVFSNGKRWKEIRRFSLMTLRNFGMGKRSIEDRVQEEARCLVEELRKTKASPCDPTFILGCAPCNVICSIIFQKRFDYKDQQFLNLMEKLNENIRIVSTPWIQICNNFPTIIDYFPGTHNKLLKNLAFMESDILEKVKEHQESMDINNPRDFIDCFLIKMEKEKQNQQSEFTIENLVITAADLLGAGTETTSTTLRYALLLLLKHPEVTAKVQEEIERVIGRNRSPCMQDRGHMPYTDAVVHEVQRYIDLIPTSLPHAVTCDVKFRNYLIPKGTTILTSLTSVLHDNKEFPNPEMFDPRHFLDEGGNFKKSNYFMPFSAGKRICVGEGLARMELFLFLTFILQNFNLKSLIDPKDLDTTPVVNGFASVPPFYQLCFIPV
Chain of hERG (KCNH2) (Q12809 whole entry): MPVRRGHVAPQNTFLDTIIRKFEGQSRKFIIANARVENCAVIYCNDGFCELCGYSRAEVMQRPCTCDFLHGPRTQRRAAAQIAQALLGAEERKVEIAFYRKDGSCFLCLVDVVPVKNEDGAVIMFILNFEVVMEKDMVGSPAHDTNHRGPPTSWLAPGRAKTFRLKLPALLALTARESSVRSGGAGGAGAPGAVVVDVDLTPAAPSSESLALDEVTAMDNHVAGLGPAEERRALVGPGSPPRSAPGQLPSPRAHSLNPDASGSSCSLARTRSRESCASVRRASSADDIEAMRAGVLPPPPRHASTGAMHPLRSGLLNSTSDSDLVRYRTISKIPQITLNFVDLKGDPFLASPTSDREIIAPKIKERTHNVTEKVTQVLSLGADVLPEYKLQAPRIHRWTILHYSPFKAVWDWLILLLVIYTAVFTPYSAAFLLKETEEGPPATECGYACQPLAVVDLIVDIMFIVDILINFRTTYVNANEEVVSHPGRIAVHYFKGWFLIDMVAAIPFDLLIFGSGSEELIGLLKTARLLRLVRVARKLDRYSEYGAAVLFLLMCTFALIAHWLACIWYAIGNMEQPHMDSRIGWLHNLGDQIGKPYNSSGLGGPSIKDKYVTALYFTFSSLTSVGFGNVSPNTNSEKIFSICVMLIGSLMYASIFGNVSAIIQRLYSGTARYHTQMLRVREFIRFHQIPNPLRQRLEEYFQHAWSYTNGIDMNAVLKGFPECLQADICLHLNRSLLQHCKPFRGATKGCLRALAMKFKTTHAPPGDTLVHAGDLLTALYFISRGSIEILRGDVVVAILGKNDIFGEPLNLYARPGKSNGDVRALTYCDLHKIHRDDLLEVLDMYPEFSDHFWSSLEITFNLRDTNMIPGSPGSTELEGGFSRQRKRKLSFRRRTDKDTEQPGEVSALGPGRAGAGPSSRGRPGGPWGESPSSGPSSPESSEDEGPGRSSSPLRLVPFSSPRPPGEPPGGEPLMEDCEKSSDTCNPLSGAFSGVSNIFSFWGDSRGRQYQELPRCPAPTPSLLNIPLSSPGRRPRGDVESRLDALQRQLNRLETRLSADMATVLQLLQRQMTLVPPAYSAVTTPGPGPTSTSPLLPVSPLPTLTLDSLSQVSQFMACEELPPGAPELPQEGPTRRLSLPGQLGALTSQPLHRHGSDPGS
Chain of Adenosine receptor A2a (P29274 whole entry): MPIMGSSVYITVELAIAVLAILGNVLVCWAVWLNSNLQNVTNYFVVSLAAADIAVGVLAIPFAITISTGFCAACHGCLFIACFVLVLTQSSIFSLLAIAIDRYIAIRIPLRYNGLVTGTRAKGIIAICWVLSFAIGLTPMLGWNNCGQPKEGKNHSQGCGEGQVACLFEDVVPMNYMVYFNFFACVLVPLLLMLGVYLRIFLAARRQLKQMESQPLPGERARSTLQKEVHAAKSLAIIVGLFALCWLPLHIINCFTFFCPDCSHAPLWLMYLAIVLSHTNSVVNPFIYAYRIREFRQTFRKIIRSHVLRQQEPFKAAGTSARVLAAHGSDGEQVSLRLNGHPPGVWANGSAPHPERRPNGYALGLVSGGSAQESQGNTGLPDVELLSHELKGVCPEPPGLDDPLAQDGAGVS
Chain of Cytochrome P450 2D6 (P10635 whole entry): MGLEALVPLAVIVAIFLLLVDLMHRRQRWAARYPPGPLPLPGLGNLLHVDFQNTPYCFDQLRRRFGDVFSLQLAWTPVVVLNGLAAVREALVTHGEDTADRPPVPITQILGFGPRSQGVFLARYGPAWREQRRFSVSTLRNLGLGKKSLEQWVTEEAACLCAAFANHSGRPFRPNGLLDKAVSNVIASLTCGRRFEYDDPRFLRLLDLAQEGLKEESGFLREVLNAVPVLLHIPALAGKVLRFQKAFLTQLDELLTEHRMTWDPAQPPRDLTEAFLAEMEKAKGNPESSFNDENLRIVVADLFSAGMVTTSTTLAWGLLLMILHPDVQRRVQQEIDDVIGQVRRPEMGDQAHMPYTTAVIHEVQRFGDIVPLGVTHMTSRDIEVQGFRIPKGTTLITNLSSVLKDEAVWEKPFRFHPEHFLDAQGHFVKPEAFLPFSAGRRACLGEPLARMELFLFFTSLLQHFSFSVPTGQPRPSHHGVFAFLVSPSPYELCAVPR

Take `COc1ccc(N2CCOCC2)c2sc(NC(=O)C(C)(C)Oc3ccc(F)cc3)nc12`: the solubility (thermodynamic) at 4 h in series [1], in series [3] and in series [5] was less than 6 µM in each case. In addition, the Vd in series [2] came out at 1.4 L/kg. For the same molecule, the pKi at Adenosine receptor A2a was 7.89; on Adenosine receptor A1, 5.30. In [4], the AUC(0-t) was 1.5 µM·h. Also, the “inhibition (INH)” value at Cytochrome P450 2D6, against Cytochrome P450 2C19 and at Cytochrome P450 1A2 was “Not Active” throughout. In addition, the clearance in [6] stood at 15 mL/min/kg. The Tmax in series [7] is 30 min. Further, the Drug metabolism in the series with Liver is recorded as 0.02 nmol/min/mg. In [8], this molecule yielded an inhibition of 16%. In series [9], this molecule gave a bioavailability of 6%.

Regarding `CCN(CC)C1CCC(C)(C(=O)Nc2nc3c(OC)ccc(N4CCOCC4)c3s2)CC1` (stereo not given), the thermodynamic solubility at 4 h stood at 1590 µM (≈ 731 µg/mL) in [1], 1840 µM (≈ 848 µg/mL) in [3] and 1810 µM (≈ 832 µg/mL) in [5]. Besides, in [2], the Vd was 6.1 L/kg. The same molecule gave an inhibition at 2 h, 30 µM on hERG (KCNH2) of 18%. Besides, the pKi at Adenosine receptor A2a was 8.68; at Adenosine receptor A1 it was 5.92. In series [4], this molecule had an AUC(0-t) of 5.5 µM·h. Besides, in series [6], the clearance was 37.2 mL/min/kg. Besides, the Tmax in [7] turned out to be 37.8 min. Further, the Drug metabolism in the series on Liver worked out at 0.03 nmol/min/mg. Also, the bioavailability in [9] amounted to 61%.

As to `COc1cnc(N2CCOCC2)c2sc(NC(=O)C(C)(C)Oc3ccc(F)cc3)nc12`, the thermodynamic solubility at 4 h in series [1], in series [3] and in series [5] was less than 6 µM throughout. Further, the Vd in series [2] turned out to be 2.1 L/kg. This molecule showed an inhibition at 2 h, 30 µM on hERG (KCNH2) of less than 10%. The results for the negative-log Ki (pKi) on Adenosine receptor A2a and on Adenosine receptor A1 were 8.47 and 6.30, respectively. In series [4], this molecule registered an AUC(0-t) of 12 µM·h. For the same molecule, the “inhibition (INH)” value against Cytochrome P450 2D6, against Cytochrome P450 2C19 and against Cytochrome P450 1A2 was “Not Active” each time. This molecule returned a clearance in [6] of 6.6 mL/min/kg. Moreover, the Tmax in [7] turned out to be 165 min. Moreover, in the series with Liver, the Drug metabolism is listed as less than 0.04 nmol/min/mg. The inhibition in series [8] amounted to 46%. Also, the bioavailability in series [9] amounted to 21.7%.

Consider `COc1ccc(N2CCOCC2)c2sc(NC(=O)C(C)(C)Oc3ccc(F)c(F)c3)nc12`, for which the thermodynamic solubility at 4 h in series [1], in series [3] and in series [5] was less than 6 µM in each case. For the same molecule, the Vd in series [2] amounted to 2.1 L/kg. Also, the values for the pKi on Adenosine receptor A2a and on Adenosine receptor A1 were 8.19 and 5.96, respectively. For the same molecule, in series [4], the AUC(0-t) was 6.2 µM·h. For the same molecule, the “inhibition (INH)” value on Cytochrome P450 2D6, against Cytochrome P450 2C19 and at Cytochrome P450 1A2 was “Not Active” throughout. This molecule also returned a clearance in series [6] of 10.2 mL/min/kg. For the same molecule, in series [7], the Tmax turned out to be 30 min. The Drug metabolism with Liver is listed as 0.07 nmol/min/mg. The inhibition in [8] is 38%. The bioavailability in series [9] came to 17%.

As for `COc1ccc(N2CCOCC2)c2sc(NC(=O)C3(C)CCC(C)(O)CC3)nc12` (stereo not given), the thermodynamic solubility at 4 h amounted to 114 µM (≈ 47.8 µg/mL) in series [1], 139 µM (≈ 58.3 µg/mL) in series [3] and 111 µM (≈ 46.6 µg/mL) in series [5]. In addition, the Vd in series [2] turned out to be 1.5 L/kg. Moreover, on hERG (KCNH2), the inhibition at 2 h, 30 µM was determined as 26%. Moreover, the results for the pKi on Adenosine receptor A2a and at Adenosine receptor A1 were 8.07 and 5.54, respectively. For the same molecule, the AUC(0-t) in series [4] worked out at 7.8 µM·h. Besides, the clearance in series [6] is 32 mL/min/kg. Further, the Tmax in [7] is 30 min. Moreover, the Drug metabolism with Liver is less than 0.04 nmol/min/mg. Besides, the bioavailability in [9] was determined as 63%.
